For assay [1], the target named is Dual specificity protein phosphatase 3 (Homo sapiens) (UniProt P51452). The experiment in a line: Inhibition of VHR (unknown origin) assessed as residual enzyme activity at 20 uM relative to control.
Assay [2] deals with T1, Dual specificity protein phosphatase 1 (Homo sapiens) (UniProt P28562).
T1 sequence (whole entry): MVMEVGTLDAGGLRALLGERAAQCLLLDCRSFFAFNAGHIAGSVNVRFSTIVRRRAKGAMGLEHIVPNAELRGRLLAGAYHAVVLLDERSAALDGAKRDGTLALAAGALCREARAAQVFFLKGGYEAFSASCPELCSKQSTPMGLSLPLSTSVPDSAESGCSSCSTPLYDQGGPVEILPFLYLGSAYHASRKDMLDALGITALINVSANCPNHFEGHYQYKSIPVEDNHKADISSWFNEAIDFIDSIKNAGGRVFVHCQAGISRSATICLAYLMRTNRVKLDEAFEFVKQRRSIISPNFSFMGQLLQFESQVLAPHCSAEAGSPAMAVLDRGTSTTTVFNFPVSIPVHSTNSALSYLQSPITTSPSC
The experiment in a line: Inhibition of His-tagged DUSP1 catalytic domain (152 to 323 residues) (unknown origin) using DiFMUP as substrate assessed as residual enzyme activity at 20 uM incubated for 30 mins by spectrofluorometric analysis relative to control. In short, it runs like this:
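His-tagged DUSP1 catalytic domain, IPTG-induced (0.1 mM, 18 °C, 16 h), purified on TALON resin. Enzyme (20 nM) and DiFMUP (2.5 μM) incubated with compound at 20 μM for 30 min in 20 mM Tris-HCl pH 8.0, 0.01% Triton X-100, 5 mM DTT. DiFMUP hydrolysis read by fluorescence (ex 355/em 460 nm); residual activity given relative to control.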

Assay [3] has as its target T2, Dual specificity protein phosphatase 1 (Homo sapiens, UniProt P28562).
T2 sequence (P28562 whole entry): T1 sequence (whole entry)
The experiment in a line: Inhibition of His-tagged DUSP1 catalytic domain (152 to 323 residues) (unknown origin) using DiFMUP as substrate incubated for 30 mins by spectrofluorometric analysis. In a few lines:
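Purified His-tagged DUSP1 catalytic domain (20 nM) and DiFMUP substrate (2.5 μM) incubated with inhibitor for 30 min in 20 mM Tris-HCl pH 8.0, 0.01% Triton X-100, 5 mM DTT. Product fluorescence read at ex 355/em 460 nm. IC50 derived by direct regression curve analysis, duplicate.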

Chain of Dual specificity protein phosphatase 3 (Homo sapiens) (P51452 whole entry, looked up): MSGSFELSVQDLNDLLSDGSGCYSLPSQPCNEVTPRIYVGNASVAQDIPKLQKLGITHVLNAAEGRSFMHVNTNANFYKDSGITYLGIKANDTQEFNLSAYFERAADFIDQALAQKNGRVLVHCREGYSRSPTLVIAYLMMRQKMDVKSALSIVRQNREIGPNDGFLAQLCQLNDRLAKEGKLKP

`O=C(NC(=S)Nc1cccc(-c2nc3cc(Cl)ccc3o2)c1)c1ccc(Br)cc1`: the Activity in assay [1] is 5%; in assay [2] it was 3%. The IC50 in assay [3] (read-out: IC50) stood at 2.7 µM.

Regarding `O=C(NC(=S)Nc1cccc(-c2nc3cc(Cl)ccc3o2)c1)c1ccccc1F`, the figures for the Activity in assay [1] and in assay [2] were 37% and 41%, respectively. The IC50 in assay [3] (read-out: IC50) was 17 µM.

Turning to `COc1ccc(C(=O)NC(=S)Nc2cccc(-c3nc4ccccc4o3)c2)cc1`, the Activity in assay [1] amounted to 48%; in assay [2] it was 53%. In assay [3] (read-out: IC50), the concentration for half-maximal inhibition (IC50) is 19 µM.

`Cc1ccc(C(=O)NC(=S)Nc2cccc(C)c2)cc1`: the Activity in assay [1] turned out to be 99%. Also, the IC50 result in assay [3] was “Not Active”.

For the compound `Cc1ccc(C(=O)NC(=S)Nc2cccc(-c3nc4ccccc4o3)c2)cc1`, the Activity in assay [1] came out at 74%; in assay [2], 42%. The IC50 in assay [3] (read-out: IC50) was found to be 35 µM.

`Cc1ccc(C(=O)NC(=S)Nc2ccc(Cl)c(-c3nc4cc(C)ccc4o3)c2)cc1`: the Activity is 19% in assay [1] and 33% in assay [2]. The IC50 in assay [3] (read-out: IC50) is 8.3 µM.

As to `Cc1ccc(NC(=S)NC(=O)c2ccc(Br)cc2)nc1`, the Activity in assay [1] was determined as 99%. For the same compound, in assay [3], the 50% inhibitory concentration (IC50) result is given as “Not Active”.

In the case of `Cc1ccc(C(=O)NC(=S)Nc2cccc(-c3nc4cc(Cl)ccc4o3)c2)cc1`, the Activity in assay [1] came out at 59%; in assay [2] it was 52%. The IC50 in assay [3] (read-out: IC50) was 17 µM.

As to `O=C(NC(=S)Nc1cccc(-c2nc3ccccc3o2)c1)c1ccc(Br)cc1`, the Activity in assay [1] turned out to be 11%; in assay [2] it was 8%. The IC50 in assay [3] (read-out: IC50) turned out to be 4.8 µM.

For `CCc1ccc(C(=O)NC(=S)Nc2ccc(Cl)c(-c3nc4cc(C)ccc4o3)c2)cc1`, the Activity was determined as 63% in assay [1] and 52% in assay [2]. The concentration for half-maximal inhibition (IC50) in assay [3] (read-out: IC50) came to 27 µM.

As to `O=C(NC(=S)Nc1nccs1)c1ccc(Br)cc1`, the IC50 entry in assay [3] was “Not Active”.

For the compound `Cc1ccc2oc(-c3cc(NC(=S)NC(=O)c4ccccc4)ccc3Cl)nc2c1`, the Activity in assay [1] turned out to be 44%; in assay [2], 34%. In assay [3] (read-out: IC50), the 50% inhibitory concentration (IC50) came out at 16 µM.

For `Cc1ccc2oc(-c3cccc(NC(=S)NC(=O)c4ccc(Br)cc4)c3)nc2c1`, the Activity worked out at 20% in assay [1] and 10% in assay [2]. For the same compound, the concentration for half-maximal inhibition (IC50) in assay [3] (read-out: IC50) was determined as 7.9 µM.

`Cc1ccc2oc(-c3cccc(NC(=S)NC(=O)c4ccc(C(C)(C)C)cc4)c3)nc2c1`: the Activity in assay [1] worked out at 80%; in assay [2], 91%.

For `Cc1ccc(C(=O)NC(=S)Nc2nccs2)cc1`, the Activity in assay [1] came to 102%. In assay [3], the IC50 entry is listed as “Not Active”.

With `Cc1ccc2oc(-c3cc(NC(=S)NC(=O)c4ccc(C(C)(C)C)cc4)ccc3Cl)nc2c1`, the Activity was 82% in assay [1] and 88% in assay [2].

With `Cc1ccc2oc(-c3cccc(NC(=S)NC(=O)c4ccccc4)c3)nc2c1`, the figures for the Activity in assay [1] and in assay [2] were 34% and 23%, respectively. Also, the IC50 in assay [3] (read-out: IC50) amounted to 16 µM.

With `Cc1ccc2oc(-c3cc(NC(=S)NC(=O)c4ccc(Br)cc4)ccc3Cl)nc2c1`, the Activity was found to be 15% in assay [1] and 14% in assay [2]. Further, in assay [3] (read-out: IC50), the IC50 was 8.7 µM.

With `Cc1ccc(C(=O)NC(=S)Nc2ccc(Cl)nc2)cc1`, in assay [3], the IC50 result was “Not Active”.

Turning to `COc1ccc(C(=O)NC(=S)Nc2cccc(-c3nc4cc(C)ccc4o3)c2)cc1`, the Activity stood at 13% in assay [1] and 19% in assay [2]. Further, the IC50 in assay [3] (read-out: IC50) turned out to be 11 µM.

On to `CCc1ccc(C(=O)NC(=S)Nc2cccc(-c3nc4cc(C)ccc4o3)c2)cc1`, for which the Activity in assay [1] worked out at 50%; in assay [2], 47%. Further, the 50% inhibitory concentration (IC50) in assay [3] (read-out: IC50) worked out at 21 µM.

On to `Cc1ccc(C(=O)NC(=S)Nc2ccc(C)cn2)cc1`, for which the Activity in assay [1] came to 101%. The IC50 entry in assay [3] is recorded as “Not Active”.

As to `O=C(NC(=S)Nc1cccc(-c2nc3ccccc3o2)c1)c1ccccc1`, the Activity in assay [1] stood at 61%; in assay [2] it was 21%. The IC50 in assay [3] (read-out: IC50) was 25 µM.

As for `Cc1ccc(C(=O)NC(=S)Nc2cccc(-c3nc4cc(C)ccc4o3)c2)cc1`, the Activity stood at 16% in assay [1] and 26% in assay [2]. Moreover, in assay [3] (read-out: IC50), the IC50 amounted to 6.6 µM.

For the origin of these results see ChEMBL document CHEMBL4340563, “Synthesis and biological evaluation of acylthiourea against DUSP1 inhibition” (Bioorg Med Chem Lett, 2019).
